# Data taken from ChEMBL document CHEMBL4382192, “Discovery of a potent dual ALK and EGFR T790M inhibitor” (Eur J Med Chem, 2017).
# Tests used:
# [1] = system: Tyrosine-protein kinase ABL1 (Homo sapiens), P00519 [Q252H]; assay: Binding affinity to human phosphorylated ABL1 Q252H mutant expressed in mammalian expression system assessed as residual binding level at 1 uM by Kinomescan method relative to control
# Outline: (§1)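 Kinome-wide selectivity panel run by the KINOMEscan method, with the test compound at a single concentration of 1 μM. Wild-type and mutant kinases were profiled in the same screen.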
# [2] = system: Phosphatidylinositol 4,5-bisphosphate 3-kinase catalytic subunit alpha isoform (Homo sapiens), P42336 [E545K]; assay: Binding affinity to human partial length PIK3CA E545K mutant (R108 to N1068 residues) expressed in mammalian expression system assessed as residual binding level at 1 uM by Kinomescan method relative to control
# [3] = target: Serine/threonine-protein kinase 36 (Homo sapiens) (UniProt Q9NRP7); assay: Binding affinity to wild-type human partial length STK36 (M1 to T271 residues) expressed in bacterial expression system assessed as residual binding level at 1 uM by Kinomescan method relative to control
# [4] = system: Mast/stem cell growth factor receptor Kit (Homo sapiens), P10721 [D816V]; assay: Binding affinity to human partial length KIT D816V mutant (I571 to D952 residues) expressed in bacterial expression system assessed as residual binding level at 1 uM by Kinomescan method relative to control; outline: as §1
# [5] = target: Serine/threonine-protein kinase 25 (Homo sapiens) (UniProt O00506); assay: Binding affinity to wild-type human partial length YSK1 (V14 to H295 residues) expressed in bacterial expression system assessed as residual binding level at 1 uM by Kinomescan method relative to control
# [6] = target: Insulin receptor-related protein (Homo sapiens) (UniProt P14616); assay: Binding affinity to wild-type human partial length INSRR (R950 to E1278 residues) expressed in bacterial expression system assessed as residual binding level at 1 uM by Kinomescan method relative to control
# [7] = target: Serine/threonine-protein kinase Nek4 (Homo sapiens) (UniProt P51957); assay: Binding affinity to wild-type human full length NEK4 (M1 to F841 residues) expressed in mammalian expression system assessed as residual binding level at 1 uM by Kinomescan method relative to control
# Outline: (§2)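 Single-point kinome-wide KINOMEscan binding panel, test compound at 1 μM, run by the provider's standard protocol.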
# [8] = target: Serine/threonine-protein kinase ULK3 (Homo sapiens) (UniProt Q6PHR2); assay: Binding affinity to wild-type human partial length ULK3 (M1 to Q290 residues) expressed in mammalian expression system assessed as residual binding level at 1 uM by Kinomescan method relative to control
# [9] = target: Ephrin type-A receptor 5 (Homo sapiens) (UniProt P54756); assay: Binding affinity to wild-type human partial length EPHA5 (T627 to V930 residues) expressed in bacterial expression system assessed as residual binding level at 1 uM by Kinomescan method relative to control
# Sequence of Ephrin type-A receptor 5 (Homo sapiens) (P54756 whole entry, the tested form may be a part): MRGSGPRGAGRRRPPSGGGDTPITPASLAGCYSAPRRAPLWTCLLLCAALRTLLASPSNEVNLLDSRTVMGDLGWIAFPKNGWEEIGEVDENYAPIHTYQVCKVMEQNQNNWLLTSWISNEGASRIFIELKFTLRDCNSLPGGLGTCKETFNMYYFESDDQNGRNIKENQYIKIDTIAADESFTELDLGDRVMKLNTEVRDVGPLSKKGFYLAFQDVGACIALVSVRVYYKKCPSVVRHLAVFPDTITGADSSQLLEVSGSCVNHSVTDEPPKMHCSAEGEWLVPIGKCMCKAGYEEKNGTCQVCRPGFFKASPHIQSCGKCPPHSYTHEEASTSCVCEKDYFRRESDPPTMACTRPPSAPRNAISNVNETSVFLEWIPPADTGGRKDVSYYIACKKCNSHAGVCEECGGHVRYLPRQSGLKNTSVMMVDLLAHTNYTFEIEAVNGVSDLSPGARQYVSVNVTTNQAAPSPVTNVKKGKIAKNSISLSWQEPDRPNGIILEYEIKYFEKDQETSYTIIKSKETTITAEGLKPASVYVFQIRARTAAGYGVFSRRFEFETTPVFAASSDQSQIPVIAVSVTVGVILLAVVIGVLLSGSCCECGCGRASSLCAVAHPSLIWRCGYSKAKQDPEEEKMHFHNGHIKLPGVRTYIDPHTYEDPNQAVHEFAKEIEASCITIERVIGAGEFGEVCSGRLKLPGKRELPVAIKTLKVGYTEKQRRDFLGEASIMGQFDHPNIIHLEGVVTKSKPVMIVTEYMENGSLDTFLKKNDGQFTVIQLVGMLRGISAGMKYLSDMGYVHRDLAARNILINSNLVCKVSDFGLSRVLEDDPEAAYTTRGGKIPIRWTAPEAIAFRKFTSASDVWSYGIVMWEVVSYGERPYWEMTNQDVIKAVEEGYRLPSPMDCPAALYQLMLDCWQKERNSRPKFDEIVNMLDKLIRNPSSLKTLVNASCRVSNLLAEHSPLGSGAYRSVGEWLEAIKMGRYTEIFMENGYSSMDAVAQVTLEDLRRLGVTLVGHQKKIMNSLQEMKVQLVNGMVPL
# [10] = target: Rhodopsin kinase GRK7 (Homo sapiens) (UniProt Q8WTQ7); assay: Binding affinity to wild-type human full length GRK7 (M1 to L553 residues) expressed in mammalian expression system assessed as residual binding level at 1 uM by Kinomescan method relative to control; outline: as §2
# Sequence of Rhodopsin kinase GRK7 (Homo sapiens) (Q8WTQ7 whole entry, the tested form may be a part, canonical isoform): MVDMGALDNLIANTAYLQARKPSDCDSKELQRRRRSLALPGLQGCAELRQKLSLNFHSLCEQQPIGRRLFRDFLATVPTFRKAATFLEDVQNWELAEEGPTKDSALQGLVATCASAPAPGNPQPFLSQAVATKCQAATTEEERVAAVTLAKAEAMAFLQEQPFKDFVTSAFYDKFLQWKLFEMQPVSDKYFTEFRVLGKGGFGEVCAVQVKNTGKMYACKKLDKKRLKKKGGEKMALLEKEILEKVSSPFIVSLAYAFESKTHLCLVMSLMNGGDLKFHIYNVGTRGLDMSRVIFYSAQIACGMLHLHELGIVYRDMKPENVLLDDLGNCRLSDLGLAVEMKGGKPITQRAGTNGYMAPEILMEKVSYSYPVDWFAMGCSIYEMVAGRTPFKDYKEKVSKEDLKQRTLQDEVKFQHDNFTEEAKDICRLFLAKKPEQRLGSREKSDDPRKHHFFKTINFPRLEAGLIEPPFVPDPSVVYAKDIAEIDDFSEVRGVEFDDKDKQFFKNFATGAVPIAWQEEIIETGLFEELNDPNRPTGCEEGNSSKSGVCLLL
# [11] = system: Phosphatidylinositol 4,5-bisphosphate 3-kinase catalytic subunit alpha isoform (Homo sapiens), P42336 [I800L]; assay: Binding affinity to human partial length PIK3CA I800L mutant (R108 to N1068 residues) expressed in mammalian expression system assessed as residual binding level at 1 uM by Kinomescan method relative to control
# [12] = target: Platelet-derived growth factor receptor beta (Homo sapiens) (UniProt P09619); assay: Binding affinity to wild-type human partial length PDGFRB (V582 to Y1009 residues) expressed in bacterial expression system assessed as residual binding level at 1 uM by Kinomescan method relative to control
# [13] = target: Aurora kinase A (Homo sapiens) (UniProt O14965); assay: Binding affinity to wild-type human partial length AURKA (E122 to K401 residues) expressed in mammalian expression system assessed as residual binding level at 1 uM by Kinomescan method relative to control
# Sequence of Aurora kinase A (Homo sapiens) (O14965 whole entry, the tested form may be a part): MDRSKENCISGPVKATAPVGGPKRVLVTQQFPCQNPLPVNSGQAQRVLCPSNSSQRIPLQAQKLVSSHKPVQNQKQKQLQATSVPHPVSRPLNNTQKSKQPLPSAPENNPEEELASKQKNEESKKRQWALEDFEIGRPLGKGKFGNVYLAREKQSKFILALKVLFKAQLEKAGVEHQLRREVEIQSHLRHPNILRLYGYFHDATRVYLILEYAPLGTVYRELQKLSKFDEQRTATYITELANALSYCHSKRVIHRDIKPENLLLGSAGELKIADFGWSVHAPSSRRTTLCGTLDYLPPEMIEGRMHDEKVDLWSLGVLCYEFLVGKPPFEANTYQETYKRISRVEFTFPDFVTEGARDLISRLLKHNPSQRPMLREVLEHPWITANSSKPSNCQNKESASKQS
# [14] = target: Serine/threonine-protein kinase TAO2 (Homo sapiens) (UniProt Q9UL54); assay: Binding affinity to wild-type human partial length TAOK2 (M1 to A320 residues) expressed in mammalian expression system assessed as residual binding level at 1 uM by Kinomescan method relative to control
# Sequence of Serine/threonine-protein kinase TAO2 (Homo sapiens) (Q9UL54 whole entry, the tested form may be a part): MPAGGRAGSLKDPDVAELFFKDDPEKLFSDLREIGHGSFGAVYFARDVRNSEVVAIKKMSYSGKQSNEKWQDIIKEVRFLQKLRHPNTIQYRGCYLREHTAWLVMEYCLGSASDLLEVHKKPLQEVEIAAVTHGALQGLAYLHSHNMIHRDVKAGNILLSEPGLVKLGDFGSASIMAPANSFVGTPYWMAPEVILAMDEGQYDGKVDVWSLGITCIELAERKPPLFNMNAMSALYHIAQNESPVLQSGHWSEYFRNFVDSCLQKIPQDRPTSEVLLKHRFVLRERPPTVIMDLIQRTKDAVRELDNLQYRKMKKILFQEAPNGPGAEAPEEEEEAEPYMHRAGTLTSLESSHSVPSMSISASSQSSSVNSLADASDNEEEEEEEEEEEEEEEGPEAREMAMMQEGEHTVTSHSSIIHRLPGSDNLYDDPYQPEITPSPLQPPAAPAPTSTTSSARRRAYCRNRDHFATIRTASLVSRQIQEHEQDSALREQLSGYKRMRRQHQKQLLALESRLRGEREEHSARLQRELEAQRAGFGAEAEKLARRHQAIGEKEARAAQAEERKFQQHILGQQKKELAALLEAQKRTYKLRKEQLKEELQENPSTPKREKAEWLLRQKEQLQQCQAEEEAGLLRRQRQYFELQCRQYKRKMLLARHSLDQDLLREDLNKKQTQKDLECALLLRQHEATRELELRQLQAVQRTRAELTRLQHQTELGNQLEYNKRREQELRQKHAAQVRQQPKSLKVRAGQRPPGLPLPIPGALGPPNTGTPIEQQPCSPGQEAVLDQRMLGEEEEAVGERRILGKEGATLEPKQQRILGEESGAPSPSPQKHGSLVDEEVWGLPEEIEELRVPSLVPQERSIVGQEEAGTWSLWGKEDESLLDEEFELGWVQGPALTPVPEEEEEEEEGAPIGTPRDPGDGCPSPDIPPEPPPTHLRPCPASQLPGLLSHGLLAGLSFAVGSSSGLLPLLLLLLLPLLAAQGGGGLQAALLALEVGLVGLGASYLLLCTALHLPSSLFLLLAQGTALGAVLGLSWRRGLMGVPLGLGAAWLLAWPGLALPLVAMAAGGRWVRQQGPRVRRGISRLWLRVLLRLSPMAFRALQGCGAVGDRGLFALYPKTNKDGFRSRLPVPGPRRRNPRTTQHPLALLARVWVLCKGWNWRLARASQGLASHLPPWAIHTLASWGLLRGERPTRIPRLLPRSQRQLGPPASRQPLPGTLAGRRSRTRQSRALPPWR
# [15] = system: Epidermal growth factor receptor (Homo sapiens), P00533 [UNDEFINED MUTATION]; assay: Binding affinity to human partial length EGFR L747-E749del/A750P mutant expressed in bacterial expression system assessed as residual binding level at 1 uM by Kinomescan method relative to control; outline: as §1
# Sequence of Epidermal growth factor receptor (Homo sapiens), P00533 [UNDEFINED MUTATION] (P00533 whole entry, looked up, stated change not applied, the tested form may be a part): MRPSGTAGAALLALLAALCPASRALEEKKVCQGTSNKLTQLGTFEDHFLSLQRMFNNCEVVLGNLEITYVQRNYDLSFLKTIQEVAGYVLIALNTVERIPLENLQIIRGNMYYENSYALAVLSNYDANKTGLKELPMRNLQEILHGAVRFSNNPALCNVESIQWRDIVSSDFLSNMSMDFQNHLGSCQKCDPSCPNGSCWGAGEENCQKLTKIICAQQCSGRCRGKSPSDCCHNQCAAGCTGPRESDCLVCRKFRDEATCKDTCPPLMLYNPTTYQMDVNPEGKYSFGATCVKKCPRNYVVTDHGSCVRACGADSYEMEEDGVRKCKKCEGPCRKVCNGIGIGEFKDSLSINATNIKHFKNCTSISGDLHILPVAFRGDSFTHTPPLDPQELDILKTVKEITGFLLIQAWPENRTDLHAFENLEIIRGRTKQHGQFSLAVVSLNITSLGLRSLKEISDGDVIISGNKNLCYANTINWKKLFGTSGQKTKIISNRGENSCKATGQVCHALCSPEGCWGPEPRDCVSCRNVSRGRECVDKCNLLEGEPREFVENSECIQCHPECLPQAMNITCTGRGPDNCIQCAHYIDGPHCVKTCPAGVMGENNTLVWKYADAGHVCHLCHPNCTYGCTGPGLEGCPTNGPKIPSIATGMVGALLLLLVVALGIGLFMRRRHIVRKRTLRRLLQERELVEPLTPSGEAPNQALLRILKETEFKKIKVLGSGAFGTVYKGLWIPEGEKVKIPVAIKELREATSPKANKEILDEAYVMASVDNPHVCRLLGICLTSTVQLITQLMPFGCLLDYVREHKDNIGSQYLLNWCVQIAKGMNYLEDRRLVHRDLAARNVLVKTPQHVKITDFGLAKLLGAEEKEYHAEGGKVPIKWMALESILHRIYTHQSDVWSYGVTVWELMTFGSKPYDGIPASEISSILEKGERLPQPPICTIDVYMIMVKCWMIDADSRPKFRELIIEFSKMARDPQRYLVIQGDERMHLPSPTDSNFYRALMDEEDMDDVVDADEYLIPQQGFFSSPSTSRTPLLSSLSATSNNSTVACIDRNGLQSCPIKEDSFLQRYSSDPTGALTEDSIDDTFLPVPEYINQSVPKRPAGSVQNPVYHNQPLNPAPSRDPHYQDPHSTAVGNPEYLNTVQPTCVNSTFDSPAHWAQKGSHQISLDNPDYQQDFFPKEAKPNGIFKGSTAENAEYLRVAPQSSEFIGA
# [16] = target: Cyclin-dependent kinase 4 (Homo sapiens) (UniProt P11802); assay: Binding affinity to wild-type human full length CDK4 (M1 to E303 residues) expressed in mammalian expression system assessed as residual binding level at 1 uM by Kinomescan method relative to control
# [17] = Metabolic stability in rat liver microsomes assessed as parent compound remaining at 1 uM after 30 mins in presence of NADPH by LC/MS/MS analysis; format: ADME, Microsome; conditions: read-out: Stability
# Outline: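 Compound at 1 μM final with 0.5 mg/mL microsomal protein in 100 mM phosphate buffer pH 7.4 at 37 °C, started by adding an NADPH-regenerating system. Reactions were quenched with cold acetonitrile at 0 and 30 min and spun down. Supernatant was analysed by LC-MS/MS. The 0-min sample, quenched before NADPH addition, was set as 100%, and percent parent remaining came from peak areas.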
# [18] = target: Protein kinase C epsilon type (Homo sapiens) (UniProt Q02156); assay: Binding affinity to wild-type human partial length PRKCE (A378 to P737 residues) expressed in mammalian expression system assessed as residual binding level at 1 uM by Kinomescan method relative to control
# [19] = system: Epidermal growth factor receptor (Homo sapiens), P00533 [UNDEFINED MUTATION]; assay: Binding affinity to human partial length EGFR S752-I759del mutant expressed in bacterial expression system assessed as residual binding level at 1 uM by Kinomescan method relative to control; outline: as §1
# [20] = target: Ribosomal protein S6 kinase alpha-2 (Homo sapiens) (UniProt Q15349); assay: Binding affinity to wild-type human partial length N-terminal RSK3 kinase domain 1 (M1 to Q385 residues) expressed in bacterial expression system assessed as residual binding level at 1 uM by Kinomescan method relative to control
# [21] = target: Serine/threonine-protein kinase Nek10 (Homo sapiens) (UniProt Q6ZWH5); assay: Binding affinity to wild-type human partial length NEK10 (L488 to R809 residues) expressed in mammalian expression system assessed as residual binding level at 1 uM by Kinomescan method relative to control
# [22] = target: Tyrosine-protein kinase BTK (Homo sapiens) (UniProt Q06187); assay: Binding affinity to wild-type human full length BTK (M1 to S659 residues) expressed in mammalian expression system assessed as residual binding level at 1 uM by Kinomescan method relative to control
# CYP2D6 = CYP2D6 (Homo sapiens, UniProt P10635); assay: Residual activity of CYP2D6 in human liver microsomes at 10 uM using dextromethorphan O-demethylase as substrate preincubated for 5 mins followed by NADPH addition measured after 15 mins by LC/MS/MS analysis relative to control; conditions: probe dextromethorphan (O-demethylation)
# Sequence of CYP2D6 (P10635 whole entry): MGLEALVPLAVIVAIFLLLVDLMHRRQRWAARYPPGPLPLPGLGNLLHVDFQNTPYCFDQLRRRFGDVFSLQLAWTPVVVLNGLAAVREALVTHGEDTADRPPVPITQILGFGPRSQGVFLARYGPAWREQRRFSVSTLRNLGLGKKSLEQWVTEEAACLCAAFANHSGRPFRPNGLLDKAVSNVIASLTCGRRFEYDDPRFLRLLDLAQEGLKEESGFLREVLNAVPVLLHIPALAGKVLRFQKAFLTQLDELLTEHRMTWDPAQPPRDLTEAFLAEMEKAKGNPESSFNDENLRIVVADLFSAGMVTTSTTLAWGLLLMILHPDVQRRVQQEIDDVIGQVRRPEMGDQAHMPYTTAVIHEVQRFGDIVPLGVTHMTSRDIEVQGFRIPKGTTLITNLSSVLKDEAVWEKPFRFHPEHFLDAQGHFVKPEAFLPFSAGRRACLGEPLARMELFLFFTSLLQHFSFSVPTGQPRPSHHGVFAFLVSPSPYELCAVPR
compound,measurement,setting,value
C=CC(=O)Nc1cc(Nc2ncc(Cl)c(Nc3ccccc3S(=O)(=O)C(C)C)n2)c(OC)cc1N(C)CCN(C)C,Activity,[1],2.8%
same,Activity,[2],54%
same,Activity,[3],88%
same,Activity,[4],26%
same,Activity,[5],81%
same,Activity,[6],0.25%
same,Activity,[7],100%
same,Activity,[8],7.7%
same,Activity,[9],88%
same,Activity,[10],4.3%
same,Activity,[11],81%
same,Activity,[12],43%
same,Activity,[13],4.2%
same,Activity,[14],52%
same,Activity,[15],0%
same,Activity,[16],99%
same,"remaining at 0.5 h, 1 µM",[17],11%
same,Activity,[18],99%
same,Activity,[19],2.4%
same,Activity,[20],5.6%
same,Activity,[21],28%
same,Activity,[22],0%
same,"Activity at […], 10 µM",CYP2D6,90%
